According to paper PMC8343189 (Acta Pharmaceutica Sinica. B, 2020):

What was measured:
[1] = tested on: intracellular Ca^2+ concentration; assay: Intracellular Ca^2+ fluorescence; assay type: cell-based; conditions: 30 μmol/L compound, 200 μmol/L ATP, Cal520, control 2.3 folds
[2] = Stability under different pH conditions; assay type: physicochemical; conditions: 37 °C, 100 μmol/L, mean ± SD, n = 3
Method in brief: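 Test compound diluted to 100 μmol/L in phosphate buffers at pH 1.0, 4.0, 6.8, 7.4 and 9.0 and held in a 37 °C water bath. HPLC−UV peak area measured at 0, 2 and 5 h; residual expressed relative to the 0 h peak area.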

CHO cells = assay: SRB proliferative cytotoxicity in CHO cells; assay type: cell-based, Chinese Hamster; conditions: 72 h
Method in brief: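 CHO cells in DMEM with 10% FBS, seeded overnight, then exposed to test compound or DMSO vehicle for 72 h. Cells fixed with 10% TCA for 1 h at 4 °C and stained with 0.4% SRB in 1% acetic acid for 15 min in the dark. Washed with acetic acid, dye dissolved in 10 mmol/L Tris-base, absorbance read at 540 nm. n = 3, mean ± SEM, t-test vs DMSO control.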

SD rats [3] = assay: Formalin test on rat; assay type: in vivo; conditions: for number of foot lifts, phase 2: phase 2, vehicle 121 foot lifts
Method in brief: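 30 min later, 50 μL 5% formalin injected into the left paw; controls received saline. Foot lifts counted over phase 1 (0–10 min) and phase 2 (10–60 min). Mean ± SD; ANOVA vs vehicle.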

ANO1 = biological target: T1, ANO1 (Homo sapiens, UniProt Q5XXA6, DEL476-501); assay: YFP fluorescence quenching assay in ANO1-overexpressing FRT cell line; assay type: cell-based
T1 sequence (Q5XXA6 with tags, fused parts or gaps isoform Q5XXA6-5 DEL539-564): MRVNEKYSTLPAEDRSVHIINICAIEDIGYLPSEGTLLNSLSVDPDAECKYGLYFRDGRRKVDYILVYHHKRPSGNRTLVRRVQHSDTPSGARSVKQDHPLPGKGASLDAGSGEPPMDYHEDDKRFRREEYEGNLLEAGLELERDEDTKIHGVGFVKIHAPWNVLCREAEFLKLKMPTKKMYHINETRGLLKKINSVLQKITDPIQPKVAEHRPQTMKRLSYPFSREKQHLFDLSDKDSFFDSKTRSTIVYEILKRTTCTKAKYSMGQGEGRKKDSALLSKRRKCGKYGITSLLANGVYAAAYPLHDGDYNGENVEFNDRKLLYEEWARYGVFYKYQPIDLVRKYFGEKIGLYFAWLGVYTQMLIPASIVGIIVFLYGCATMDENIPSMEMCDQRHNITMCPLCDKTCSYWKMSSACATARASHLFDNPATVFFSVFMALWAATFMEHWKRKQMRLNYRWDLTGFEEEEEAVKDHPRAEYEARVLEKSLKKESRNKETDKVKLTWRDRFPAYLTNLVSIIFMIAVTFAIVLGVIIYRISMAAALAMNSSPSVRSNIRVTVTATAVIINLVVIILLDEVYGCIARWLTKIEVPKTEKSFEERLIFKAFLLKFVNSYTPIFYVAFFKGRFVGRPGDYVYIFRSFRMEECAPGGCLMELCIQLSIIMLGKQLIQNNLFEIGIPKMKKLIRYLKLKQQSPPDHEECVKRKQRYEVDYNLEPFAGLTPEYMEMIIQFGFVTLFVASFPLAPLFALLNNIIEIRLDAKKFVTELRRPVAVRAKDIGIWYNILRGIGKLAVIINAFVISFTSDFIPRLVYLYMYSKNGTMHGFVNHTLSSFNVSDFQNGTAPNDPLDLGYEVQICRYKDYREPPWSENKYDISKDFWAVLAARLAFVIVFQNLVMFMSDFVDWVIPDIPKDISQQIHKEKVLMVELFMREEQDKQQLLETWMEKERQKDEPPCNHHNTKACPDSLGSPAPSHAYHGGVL

SD rats [4] = assay: Chronic constriction injury model; assay type: in vivo; conditions: rat CCI, Electronic Von Frey, vehicle 11.5

Row | Compound | IC50 (ANO1) [µM] | further results
1 | CCOC(=O)C1=C(COCCN)NC(C)=C(C(=O)OC)C1c1ccccc1Cl (stereo not shown) [Amlodipine, reference compound] |  | maximum relative fluorescence units (RFU) vs initial value (Ca^2+ influx) [1]: remained unchanged
2 | CC(C)(C)C1CCc2c(sc(NC(=O)c3ccco3)c2C(=O)O)C1 (stereo not shown) [Compound 1, 6-(tert-Butyl)-2-(furan-2-carboxamido)-4,5,6,7-tetrahydrobenzo[b]thiophene-3-carboxylic acid, reference compound] |  | 5 h residual compound under different pH (%) pH 1.0 ([2]; pH 1.0, 5 h): 93.8 ± 4.0%; 5 h residual compound under different pH (%) pH 4.0 ([2]; pH 4.0, 5 h): 85.3 ± 8.1%; 5 h residual compound under different pH (%) pH 6.8 ([2]; pH 6.8, 5 h): 94.9 ± 2.9%; 5 h residual compound under different pH (%) pH 7.4 ([2]; pH 7.4, 5 h): 98.7 ± 0.7%; 5 h residual compound under different pH (%) pH 9.0 ([2]; pH 9.0, 5 h): 97.6 ± 1.2%; effect on CHO cell proliferation (CHO cells; all concentrations tested): inhibited cell proliferation; analgesic effect in phase 2 compared with vehicle (SD rats [3]; 80 mg/kg i.g., phase 2): no significant analgesic effect; number of foot lifts, phase 2 (SD rats [3]; 80 mg/kg i.g.): 84 foot lifts
3 | CC(C)(C)c1ccc(C(=O)Nc2scc(-c3ccc(F)cc3)c2C(=O)O)cc1 [Compound 33, 2-(4-(tert-Butyl)benzamido)-4-(4-fluorophenyl) thiophene-3-carboxylic acid] | 9.62 | 
4 | CC(C)(C)c1ccc(C(=O)Nc2scc(-c3ccc(Cl)cc3)c2C(=O)O)cc1 [Compound 34, 2-(4-(tert-Butyl)benzamido)-4-(4-chlorophenyl) thiophene-3-carboxylic acid] | 1.34 | 
5 | CC(C)(C)c1ccc(C(=O)Nc2scc(-c3ccc(C(F)(F)F)cc3)c2C(=O)O)cc1 [Compound 35, 2-(4-(tert-Butyl)benzamido)-4-(4-(trifluoromethyl)phenyl) thiophene-3-carboxylic acid] | > 100 | 
6 | CC(C)(C)c1ccc(C(=O)Nc2scc(-c3ccc(C(C)(C)C)cc3)c2C(=O)O)cc1 [Compound 36, 2-(4-(tert-Butyl)benzamido)-4-(4-(tert-butyl)phenyl) thiophene-3-carboxylic acid] | 3.67 | 
7 | CC(C)(C)c1ccc(C(=O)Nc2scc(-c3ccc(-c4ccccc4)cc3)c2C(=O)O)cc1 [Compound 37, 4-([1,1′-Biphenyl]-4-yl)-2-(4-(tert-butyl)benzamido) thiophene-3-carboxylic acid] | 2.3 | 
8 | CC(C)(C)c1ccc(C(=O)Nc2scc(-c3ccc(Cl)cc3Cl)c2C(=O)O)cc1 [Compound 38, 2-(4-(tert-Butyl)benzamido)-4-(2,4-dichlorophenyl) thiophene-3-carboxylic acid] | > 100 | 
9 | CC(C)(C)c1ccc(C(=O)Nc2scc(-c3ccc4ccccc4c3)c2C(=O)O)cc1 [Compound 39, 2-(4-(tert-Butyl)benzamido)-4-(naphthalen-2-yl) thiophene-3-carboxylic acid] | 1.29 | 
10 | COc1ccc(-c2csc(NC(=O)c3cccs3)c2C(=O)O)cc1 [Compound 40, 4-(4-Methoxyphenyl)-2-(thiophene-2-carboxamido) thiophene-3-carboxylic acid] | 25.5 | 
11 | COc1ccc(C(=O)Nc2scc(-c3ccc(C(C)(C)C)cc3)c2C(=O)O)cc1 [Compound 41, 4-(4-(tert-Butyl)phenyl)-2-(4-methoxybenzamido) thiophene-3-carboxylic acid] | 2.28 | 
12 | O=C(Nc1scc(-c2ccc(Cl)cc2)c1C(=O)O)c1ccc2ccccc2c1 [Compound 43, 2-(2-Naphthamido)-4-(4-chlorophenyl) thiophene-3-carboxylic acid] | 2.45 | 
13 | O=C(Nc1scc(-c2ccc(Cl)cc2)c1C(=O)O)c1ccc(Cl)cc1Cl [Compound 44, 4-(4-Chlorophenyl)-2-(2,4-dichlorobenzamido)thiophene-3-carboxylic acid] | 1.24 | 
14 | O=C(Nc1scc(-c2ccc(Cl)cc2)c1C(=O)O)c1cccs1 [Compound 45, 4-(4-Chlorophenyl)-2-(thiophene-2-carboxamido) thiophene-3-carboxylic acid] | 1.74 | 
15 | Cc1ccc(C(=O)Nc2scc(-c3ccc(Cl)cc3)c2C(=O)O)c2ccccc12 [Compound 46, 4-(4-Chlorophenyl)-2-(4-methyl-1-naphthamido) thiophene-3-carboxylic acid] | 14.5 | 
16 | CC(C)(C)c1ccc(C(=O)Nc2sc3c(c2C(=O)O)-c2ccccc2C3)cc1 [Compound 47, 2-(4-(tert-Butyl)benzamido)-8H-indeno [2,1-b] thiophene-3-carboxylic acid] | 12.6 | 
17 | COc1ccc2c(c1)Cc1sc(NC(=O)c3ccc(C(C)(C)C)cc3)c(C(=O)O)c1-2 [Compound 48, 2-(4-(tert-Butyl)benzamido)-6-methoxy-8H-indeno [2,1-b] thiophene-3-carboxylic acid] | 28.9 | 
18 | O=C(Nc1sc2c(c1C(=O)O)-c1ccccc1C2)c1cccs1 [Compound 49, 2-(Thiophene-2-carboxamido)-8H-indeno [2,1-b] thiophene-3-carboxylic acid] | 11.3 | 
19 | O=C(Nc1sc2c(c1C(=O)O)-c1ccccc1C2)c1ccc2ccccc2c1 [Compound 50, 2-(2-Naphthamido)-8H-indeno [2,1-b] thiophene-3-carboxylic acid] | 1.91 | 
20 | O=C(O)c1c(NC(=O)c2cccc3ccccc23)sc2c1-c1ccccc1C2 [Compound 51, 2-(1-Naphthamido)-8H-indeno [2,1-b] thiophene-3-carboxylic acid] | 2.21 | 
21 | CC(C)(C)c1ccc(C(=O)Nc2sc3c(c2C(=O)O)-c2ccccc2C3(C)C)cc1 [Compound 52, 2-(4-(tert-Butyl)benzamido)-8,8-dimethyl-8H-indeno [2,1-b] thiophene-3-carboxylic acid] | 3.33 | 
22 | CC(C)(C)c1ccc(C(=O)Nc2sc3c(c2C(=O)O)-c2ccccc2CC3)cc1 [Compound 53, 2-(4-(tert-Butyl)benzamido)-4,5-dihydronaphtho [2,1-b] thiophene-1-carboxylic acid] | 5.15 | 
23 | CCc1c(C)nc(SCC(=O)Nc2nc(-c3ccc(OC)cc3)cs2)[nH]c1=O [Compound T16Ainh-A01] |  | effect on CHO cell proliferation (CHO cells; 1 and 3 μmol/L): weak effect
24 | CCOC(=O)Nc1ccc(NCc2ccc(F)cc2)nc1N [Flupirtine] |  | number of foot lifts, phase 2 (SD rats [3]; 200 mg/kg i.g.): 74 foot lifts; PTI, pain threshold rate change (%) of 1 h compared to 0 h (SD rats [4]; 100 mg/kg i.g.): 36.2%
25 | CC(C)C[C@H](CN)CC(=O)O [Pregabalin] |  | number of foot lifts, phase 2 (SD rats [3]; 40 mg/kg i.g.): 44 foot lifts; PTI, pain threshold rate change (%) of 1 h compared to 0 h (SD rats [4]; 40 mg/kg i.g.): 60.4%
